ChEMBL document CHEMBL2385063, “Identification of 2-(2-(1-naphthoyl)-8-fluoro-3,4-dihydro-1H-pyrido[4,3-b]indol-5(2H)-yl)acetic acid (setipiprant/ACT-129968), a potent, selective, and orally bioavailable chemoattractant receptor-homologous molecule expressed on Th2 cells (CRTH2) antagonist” (J Med Chem, 2013)
Values after ≈ are worked out from the molar mass of the structure shown. Active and inactive are the calls of the source. The calls are words filed in the database; no cut-off is given here.

Key:
[1] = Oral bioavailability in Wistar rat at 10 mg/kg; format: ADME, organism-based; details: in vivo
Method in brief: (§1)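 Male Wistar rats, three animals per experiment, given iv (0.2, 1 or 2 mg/kg) and po (2 or 10 mg/kg) doses as solutions; AUC0-last, plasma clearance, half-life and oral bioavailability derived.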

[2] = Half life in Wistar rat at 1 mg/kg, iv and 10 mg/kg, po; format: ADME, organism-based; details: in vivo; method in brief: as §1
[3] = Plasma clearance in Wistar rat at 1 mg/kg, iv and 10 mg/kg, po; format: ADME, organism-based; method in brief: as §1
Rattus norvegicus [4] = test: AUC(0 to last) in Wistar rat at 1 mg/kg, iv and 10 mg/kg, po; format: ADME, organism-based, Plasma; details: in vivo; method in brief: as §1
Cytochrome P450 3A4 = Cytochrome P450 3A4 (Homo sapiens, UniProt P08684); test: Inhibition of CYP3A4 in human liver microsomes assessed as midazolam-1'-hydroxylation by LC-MS/MS analysis; format: ADME, Microsome
Cytochrome P450 2D6 = Cytochrome P450 2D6 (Homo sapiens, UniProt P10635); test: Inhibition of CYP2D6 in human liver microsomes assessed as dextromethorphan O-demethylation by LC-MS/MS analysis; format: ADME, Microsome
[5] = Solubility of the compound in water at pH 3.9; format: physicochemical
Method in brief: (§2)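 Compound was stirred in water, 60 mM citrate buffer pH 4 or 70 mM phosphate buffer pH 7 at 300 rpm, 25 °C, for 24 h. The mixture was filtered, and the filtrate concentration was measured by HPLC-UV at 250 nm against a calibration curve.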

[6] = biological target: T1, Prostaglandin D2 receptor 2 (Homo sapiens, UniProt Q9Y5Y4); test: Antagonist activity at CRTH2 receptor in human eosinophils assessed as inhibition of PGD2-induced cell shape change incubated for 1 hr prior to PGD2 induction measured after 5 mins by FACS flow cytometric analysis in presence of human plasma; details: in the assay text read “incubated for 10 mins” for “incubated for 1 hr”
T1 sequence (Q9Y5Y4 whole entry): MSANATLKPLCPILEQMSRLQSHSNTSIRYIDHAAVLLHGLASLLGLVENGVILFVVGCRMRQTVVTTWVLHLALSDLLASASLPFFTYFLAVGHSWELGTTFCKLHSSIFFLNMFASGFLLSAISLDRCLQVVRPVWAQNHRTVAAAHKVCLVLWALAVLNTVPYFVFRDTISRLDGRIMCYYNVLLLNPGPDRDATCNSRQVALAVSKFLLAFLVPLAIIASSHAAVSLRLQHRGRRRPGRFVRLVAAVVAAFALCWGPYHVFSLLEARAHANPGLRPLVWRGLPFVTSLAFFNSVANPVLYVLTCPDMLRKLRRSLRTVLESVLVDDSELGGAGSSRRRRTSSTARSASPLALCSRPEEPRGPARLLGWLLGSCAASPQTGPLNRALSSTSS
Method in brief: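 Polymorphonuclear cells isolated from healthy-donor blood on a Polymorphprep gradient (500g, 30 min), erythrocytes lysed hypotonically. Cells stained 1 h with CD49d-APC, mixed with human plasma, preincubated with antagonist, then stimulated with 15 nM PGD2 for 5 min at 37 °C. Fixed in cold 1% paraformaldehyde. Eosinophils gated by CD49d/SSC; activation read as % cells with raised forward scatter.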

[7] = Volume of distribution at steady state in Wistar rat at 1 mg/kg, iv and 10 mg/kg, po; format: ADME, organism-based; details: in vivo, read-out: Vdss
Method in brief: (§3)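 Male Wistar rats, three animals per experiment, were dosed intravenously and orally with compound given as solutions.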

[8] = Solubility of the compound in water at pH 3.8; format: physicochemical; method in brief: as §2
[9] = Solubility of the compound in water at pH 4.3; format: physicochemical; method in brief: as §2
[10] = Half life in Wistar rat at 2 mg/kg, iv and 10 mg/kg, po; format: ADME, organism-based; details: in vivo; method in brief: as §1
[11] = Plasma clearance in Wistar rat at 2 mg/kg, iv and 10 mg/kg, po; format: ADME, organism-based; method in brief: as §1
Rattus norvegicus [12] = test: AUC(0 to last) in Wistar rat at 2 mg/kg, iv and 10 mg/kg, po; format: ADME, organism-based, Plasma; details: in vivo; method in brief: as §1
[13] = Volume of distribution at steady state in Wistar rat at 2 mg/kg, iv and 10 mg/kg, po; format: ADME, organism-based; details: in vivo, read-out: Vdss; method in brief: as §3
[14] = biological target: T2, Prostaglandin D2 receptor 2 (Mus musculus) (UniProt Q9Z2J6); test: Partial agonist activity at mouse CRTH2 receptor assessed as calcium flux by cell-based FLIPR assay; format: functional
T2 sequence (whole entry): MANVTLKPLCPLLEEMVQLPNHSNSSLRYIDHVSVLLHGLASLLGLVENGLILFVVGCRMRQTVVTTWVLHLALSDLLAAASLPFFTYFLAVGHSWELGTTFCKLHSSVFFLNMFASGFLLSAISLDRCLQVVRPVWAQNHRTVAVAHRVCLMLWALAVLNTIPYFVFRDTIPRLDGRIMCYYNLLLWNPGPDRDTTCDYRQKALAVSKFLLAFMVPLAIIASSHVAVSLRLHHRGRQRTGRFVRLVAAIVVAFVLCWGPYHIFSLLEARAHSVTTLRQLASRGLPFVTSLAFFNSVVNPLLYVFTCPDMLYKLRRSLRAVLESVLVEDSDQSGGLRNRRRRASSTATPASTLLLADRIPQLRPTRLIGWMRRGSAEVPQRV

[15] = biological target: T3, Chemoattractant receptor-homologous molecule expressed on Th2 cells (Cavia porcellus) (UniProt Q56D28); test: Partial agonist activity at guinea pig CRTH2 receptor assessed as calcium flux by cell-based FLIPR assay; format: functional
T3 sequence (whole entry): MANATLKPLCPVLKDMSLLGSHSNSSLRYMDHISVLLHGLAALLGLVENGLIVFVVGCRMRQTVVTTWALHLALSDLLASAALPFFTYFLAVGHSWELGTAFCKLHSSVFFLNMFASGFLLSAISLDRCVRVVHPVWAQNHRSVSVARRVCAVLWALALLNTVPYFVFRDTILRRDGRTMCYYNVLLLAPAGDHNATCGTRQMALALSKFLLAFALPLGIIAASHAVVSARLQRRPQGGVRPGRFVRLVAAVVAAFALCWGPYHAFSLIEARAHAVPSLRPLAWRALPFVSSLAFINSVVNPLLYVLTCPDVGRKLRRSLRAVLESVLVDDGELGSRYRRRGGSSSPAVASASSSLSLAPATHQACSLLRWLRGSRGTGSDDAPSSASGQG

[16] = Clearance in beagle dog at 1 mg/kg, iv; format: ADME, organism-based, Canis lupus familiaris; set-up: dose 1 mg/kg, route intravenous; details: in vivo
Method in brief: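 Male Beagle dogs, three per experiment, given 1 mg/kg iv as a solution in 10% propylene glycol; plasma clearance determined.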

[17] = Oral bioavailability in beagle dog at 10 mg/kg; format: ADME, organism-based, Canis lupus familiaris; details: in vivo
Method in brief: (§4)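 Male Beagle dogs, three per experiment, dosed orally at 10 mg/kg (with a 1 mg/kg iv arm) as solutions containing 10% propylene glycol; AUC0-last and oral bioavailability derived.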

Canis familiaris = test: AUC (0 to last) in beagle dog at 10 mg/kg, po; format: ADME, organism-based, Canis lupus familiaris, Plasma; set-up: time 0 - last, dose 10 mg/kg, route oral; details: in vivo; method in brief: as §4
[18] = Oral bioavailability in Wistar rat at 2 mg/kg; format: ADME, organism-based; details: in vivo; method in brief: as §1
[19] = Plasma clearance in Wistar rat at 0.2 mg/kg, iv and 2 mg/kg, po; format: ADME, organism-based; method in brief: as §1
[20] = Solubility of the compound in water at pH 5.7; format: physicochemical
Method in brief: (§5)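 Compound stirred in 200 μL water at 300 rpm, 25 °C, for 24 h. The biphasic mixture was vacuum-filtered. Filtrate concentration was measured by reversed-phase HPLC with UV detection at 250 nm and quantified from peak area against a calibration curve.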

[21] = Solubility of the compound in water at pH 4.9; format: physicochemical; method in brief: as §5

Sequence of Cytochrome P450 3A4 (P08684 whole entry): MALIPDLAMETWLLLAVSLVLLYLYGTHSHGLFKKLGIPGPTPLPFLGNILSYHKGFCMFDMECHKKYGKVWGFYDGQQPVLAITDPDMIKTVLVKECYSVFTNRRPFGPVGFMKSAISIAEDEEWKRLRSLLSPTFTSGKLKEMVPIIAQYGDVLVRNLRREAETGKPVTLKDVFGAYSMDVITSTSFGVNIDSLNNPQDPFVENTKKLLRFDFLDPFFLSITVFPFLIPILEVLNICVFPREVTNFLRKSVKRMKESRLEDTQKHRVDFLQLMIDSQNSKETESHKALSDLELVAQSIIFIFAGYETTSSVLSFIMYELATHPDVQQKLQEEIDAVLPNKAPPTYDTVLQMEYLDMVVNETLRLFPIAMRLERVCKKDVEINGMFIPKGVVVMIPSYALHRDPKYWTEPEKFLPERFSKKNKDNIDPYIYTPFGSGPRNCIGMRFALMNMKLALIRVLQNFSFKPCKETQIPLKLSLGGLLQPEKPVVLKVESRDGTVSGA
Sequence of Cytochrome P450 2D6 (P10635 whole entry): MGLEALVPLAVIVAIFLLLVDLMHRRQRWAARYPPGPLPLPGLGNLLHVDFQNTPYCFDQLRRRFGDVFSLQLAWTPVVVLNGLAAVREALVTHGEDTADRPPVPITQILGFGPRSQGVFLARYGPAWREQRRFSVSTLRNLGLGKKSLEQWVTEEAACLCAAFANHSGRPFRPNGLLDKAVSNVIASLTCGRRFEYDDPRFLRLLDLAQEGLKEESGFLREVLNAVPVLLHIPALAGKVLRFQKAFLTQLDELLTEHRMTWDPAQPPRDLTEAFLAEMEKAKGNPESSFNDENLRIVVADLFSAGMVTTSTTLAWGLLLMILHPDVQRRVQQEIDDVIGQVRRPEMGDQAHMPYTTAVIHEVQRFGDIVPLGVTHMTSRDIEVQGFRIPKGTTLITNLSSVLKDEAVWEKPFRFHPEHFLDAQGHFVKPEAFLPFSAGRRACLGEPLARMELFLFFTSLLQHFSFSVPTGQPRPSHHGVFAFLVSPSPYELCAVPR

SMILES | bioavailability [1] [%] | half-life [2] [min] | clearance [3] [mL/min/kg] | AUClast (Rattus norvegicus [4]) [ng·h/mL] | IC50 (Cytochrome P450 3A4) [µM] | IC50 (Cytochrome P450 2D6) [µM] | IC50 [6] [nM] | Vd [7] [L/kg] | solubility [9] [µg/mL] | Activity [14] | Activity [15] | other results
O=C(O)Cn1c2c(c3cc(F)ccc31)CN(C(=O)c1cccs1)CC2 | 5 | 36 | 36 | 244 | > 50 | > 50 | 34 | 0.4 |  |  |  | solubility [5]: 50 µg/mL (≈ 140 µM)
O=C(O)Cn1c2c(c3ccccc31)CN(C(=O)c1cccc(Cl)c1)CC2 |  |  |  |  | > 50 | > 50 | 50 |  |  |  |  | solubility [8]: 110 µg/mL (≈ 298 µM)
O=C(O)Cn1c2c(c3ccccc31)CN(C(=O)c1ccccc1)CC2 |  |  |  | 6300 |  |  |  | 0.4 | 64 (≈ 191 µM) |  |  | 
CCc1ccc(-c2ccc(C(=O)N3CCc4c(c5ccccc5n4CC(=O)O)C3)cc2)cc1 | 4 |  |  |  | > 50 | > 50 | 240 |  | 2 (≈ 4.56 µM) |  |  | half-life [10]: 30 min; clearance [11]: 35 mL/min/kg; AUClast (Rattus norvegicus [12]): 171 ng·h/mL; Vd [13]: 0.4 L/kg
Cc1ccc2c(c1)c1c(n2CC(=O)O)CCN(C(=O)c2cccc3ccccc23)C1 |  |  |  |  |  |  | 340 |  |  |  |  | 
O=C(O)Cn1c2c(c3cc(F)ccc31)CN(C(=O)c1cccc3ccccc13)CC2 [SETIPIPRANT] | 44 |  |  |  | > 50 | > 50 | 235 |  | 50 (≈ 124 µM) | Active | Active | half-life [10]: 360 min; clearance [11]: 1.3 mL/min/kg; AUClast (Rattus norvegicus [12]): 58500 ng·h/mL; clearance [16]: 1.3 mL/min/kg; bioavailability [17]: 55%; AUClast (Canis familiaris): 91100 ng·h/mL; Vd [13]: 0.4 L/kg
O=C(O)Cn1c2c(c3cc(F)ccc31)CN(C(=O)Cc1c[nH]c3ccccc13)CC2 |  |  |  |  | > 50 | > 50 | 50 |  |  |  |  | bioavailability [18]: 2%; clearance [19]: 11 mL/min/kg; solubility [8]: 45 µg/mL (≈ 111 µM)
O=C(O)Cn1c2c(c3cc(F)ccc31)CN(C(=O)Cc1cccc3ccccc13)CC2 |  |  |  |  | > 50 | > 50 | 275 |  |  |  |  | solubility [20]: 28 µg/mL (≈ 67.2 µM)
O=C(O)Cn1c2c(c3cc(F)ccc31)CN(C(=O)c1cccc(Cl)c1)CC2 | 23 | 138 | 5.9 | 6450 | > 50 | > 50 | 60 | 0.4 |  | Active | Active | solubility [21]: 25 µg/mL (≈ 64.6 µM); clearance [16]: 11 mL/min/kg; bioavailability [17]: 64%; AUClast (Canis familiaris): 9620 ng·h/mL
O=C(O)Cn1c2c(c3ccccc31)CN(C(=O)c1cccc3ccccc13)CC2 | 36 | 348 | 1.1 | 57300 | > 50 | > 50 |  | 0.4 |  | Active | Active | 
